Active and inactive are the calls of the source. The rule behind the calls is not given here.
What was measured:
Format in all cases: cell-based
[1] = target: T1, Retinoic acid receptor RXR-alpha (Homo sapiens) (UniProt P19793); experiment: Transactivation of human Gal4-fused RXRalpha LBD expressed in HEK293T cells at 50 uM after 12 to 14 hrs by dual-glo luciferase assay
T1 sequence (whole entry): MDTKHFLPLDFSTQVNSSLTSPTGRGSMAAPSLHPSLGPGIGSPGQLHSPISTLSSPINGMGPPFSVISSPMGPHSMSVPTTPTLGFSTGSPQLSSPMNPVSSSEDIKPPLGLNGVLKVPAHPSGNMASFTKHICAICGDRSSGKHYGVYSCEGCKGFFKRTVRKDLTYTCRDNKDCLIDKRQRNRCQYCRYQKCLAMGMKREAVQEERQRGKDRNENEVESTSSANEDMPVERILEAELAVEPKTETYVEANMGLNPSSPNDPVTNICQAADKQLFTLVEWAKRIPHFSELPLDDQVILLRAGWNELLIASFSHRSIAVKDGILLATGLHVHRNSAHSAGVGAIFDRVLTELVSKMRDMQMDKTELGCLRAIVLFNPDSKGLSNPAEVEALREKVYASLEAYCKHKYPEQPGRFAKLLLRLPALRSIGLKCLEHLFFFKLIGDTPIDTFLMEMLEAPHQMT

[2] = target: T2, Retinoic acid receptor RXR-beta (Homo sapiens) (UniProt P28702); experiment: Transactivation of human Gal4-fused RXRbeta LBD expressed in HEK293T cells at 50 uM after 12 to 14 hrs by dual-glo luciferase assay
T2 sequence (whole entry): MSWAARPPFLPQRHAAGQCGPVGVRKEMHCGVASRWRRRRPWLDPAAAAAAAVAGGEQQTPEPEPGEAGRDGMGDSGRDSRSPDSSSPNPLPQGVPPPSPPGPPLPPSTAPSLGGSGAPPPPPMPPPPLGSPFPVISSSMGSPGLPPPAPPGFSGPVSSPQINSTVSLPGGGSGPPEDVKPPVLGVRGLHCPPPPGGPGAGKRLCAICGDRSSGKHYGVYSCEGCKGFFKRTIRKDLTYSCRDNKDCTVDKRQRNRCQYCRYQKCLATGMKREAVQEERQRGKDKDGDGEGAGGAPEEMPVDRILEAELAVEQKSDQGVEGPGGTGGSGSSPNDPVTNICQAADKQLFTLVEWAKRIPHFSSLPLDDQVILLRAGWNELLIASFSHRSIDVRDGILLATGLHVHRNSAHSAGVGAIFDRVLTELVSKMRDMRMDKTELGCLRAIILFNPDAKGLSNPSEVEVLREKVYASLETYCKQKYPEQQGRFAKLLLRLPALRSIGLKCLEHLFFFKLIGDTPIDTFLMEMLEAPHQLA

[3] = target: T3, Retinoic acid receptor RXR-gamma (Homo sapiens) (UniProt P48443); experiment: Transactivation of human Gal4-fused RXRgamma LBD expressed in HEK293T cells at 50 uM after 12 to 14 hrs by dual-glo luciferase assay
T3 sequence (whole entry): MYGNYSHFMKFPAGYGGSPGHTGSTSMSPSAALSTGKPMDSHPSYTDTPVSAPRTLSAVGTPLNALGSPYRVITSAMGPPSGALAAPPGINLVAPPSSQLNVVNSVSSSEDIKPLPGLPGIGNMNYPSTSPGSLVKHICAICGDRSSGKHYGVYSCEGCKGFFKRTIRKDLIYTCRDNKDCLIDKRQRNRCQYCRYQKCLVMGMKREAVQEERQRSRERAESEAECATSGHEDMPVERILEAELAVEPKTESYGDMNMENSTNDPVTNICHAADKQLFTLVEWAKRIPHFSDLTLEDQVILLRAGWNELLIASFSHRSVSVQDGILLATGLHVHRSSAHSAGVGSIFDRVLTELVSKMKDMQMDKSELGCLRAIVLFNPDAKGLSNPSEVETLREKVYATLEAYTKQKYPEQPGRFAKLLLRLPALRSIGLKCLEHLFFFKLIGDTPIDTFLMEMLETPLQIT

[4] = target: T4, Retinoic acid receptor RXR-alpha (Homo sapiens, UniProt P19793); experiment: Transactivation of human Gal4-fused RXRalpha LBD expressed in HEK293T cells after 12 to 14 hrs by dual-glo luciferase assay
T4 sequence (P19793 whole entry): T1 sequence (whole entry)
Summary of the method: (§1)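 Gal4-hybrid reporter gene assay in HEK293T cells with the RXRα, RXRβ or RXRγ construct. Dose–response curves give EC50 and fold activation as mean ± SEM from n ≥ 4 independent experiments in duplicate.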

[5] = target: T5, Retinoic acid receptor RXR-beta (Homo sapiens, UniProt P28702); experiment: Transactivation of human Gal4-fused RXRbeta LBD expressed in HEK293T cells after 12 to 14 hrs by dual-glo luciferase assay; summary of the method: as §1
T5 sequence (P28702 whole entry): T2 sequence (whole entry)

[6] = target: T1, Retinoic acid receptor RXR-alpha (Homo sapiens); experiment: Transactivation of human Gal4-fused RXRalpha LBD expressed in HEK293T cells after 12 to 14 hrs by dual-glo luciferase assay relative to bexarotene
[7] = target: T2, Retinoic acid receptor RXR-beta (Homo sapiens); experiment: Transactivation of human Gal4-fused RXRbeta LBD expressed in HEK293T cells after 12 to 14 hrs by dual-glo luciferase assay relative to bexarotene
[8] = target: T6, Retinoic acid receptor RXR-gamma (Homo sapiens, UniProt P48443); experiment: Transactivation of human Gal4-fused RXRgamma LBD expressed in HEK293T cells after 12 to 14 hrs by dual-glo luciferase assay; summary of the method: as §1
T6 sequence (P48443 whole entry): T3 sequence (whole entry)

[9] = target: T3, Retinoic acid receptor RXR-gamma (Homo sapiens); experiment: Transactivation of human Gal4-fused RXRgamma LBD expressed in HEK293T cells after 12 to 14 hrs by dual-glo luciferase assay relative to bexarotene
[10] = target: T7, Retinoid X receptor (Homo sapiens) (UniProt P28702+P48443+P19793); experiment: Transactivation of RXR in human HepG2 cells assessed as induction of ABCA1 mRNA expression at 10 uM after 8 hrs by qRT-PCR analysis
Summary of the method: (§2)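 HepG2 cells were treated and ABCA1 or ApoE mRNA levels measured. Results are given as mean fold induction versus 0.1% DMSO vehicle ± SEM, n = 3. Significance was set at p < 0.05, 0.01 or 0.001.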

[11] = target: T7, Retinoid X receptor (Homo sapiens); experiment: Transactivation of RXR in human HepG2 cells assessed as induction of apoE mRNA expression at 10 uM after 8 hrs by qRT-PCR analysis; summary of the method: as §2
[12] = target: T1, Retinoic acid receptor RXR-alpha (Homo sapiens); experiment: Transactivation of human Gal4-fused RXRalpha LBD expressed in HEK293T cells at 30 uM after 12 to 14 hrs by dual-glo luciferase assay
Summary of the method: (§3)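 Single-concentration selectivity profiling in Gal4-hybrid reporter gene assays in HEK293T cells. Each nuclear receptor construct (RAR, PPAR, LXR, FXR, CAR, VDR, PXR, RXR) was tested at 30 μM.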

HepG2 = experiment: Cytotoxicity against human HepG2 cells assessed as reduction in cell viability up to 100 uM after 48 hrs by WST1 assay; details: hepg2, 48 h
[13] = target: T7, Retinoid X receptor (Homo sapiens); experiment: Transactivation of RXR in human HepG2 cells assessed as induction of ABCA1 mRNA expression at 30 uM after 8 hrs by qRT-PCR analysis; summary of the method: as §2
[14] = target: T7, Retinoid X receptor (Homo sapiens); experiment: Transactivation of RXR in human HepG2 cells assessed as induction of apoE mRNA expression at 30 uM after 8 hrs by qRT-PCR analysis; summary of the method: as §2
[15] = target: T8, Peroxisome proliferator-activated receptor gamma (Homo sapiens) (UniProt P37231); experiment: Transactivation of human Gal4-fused PPARgamma LBD expressed in HEK293T cells at 30 uM after 12 to 14 hrs by dual-glo luciferase assay; summary of the method: as §3
T8 sequence (whole entry): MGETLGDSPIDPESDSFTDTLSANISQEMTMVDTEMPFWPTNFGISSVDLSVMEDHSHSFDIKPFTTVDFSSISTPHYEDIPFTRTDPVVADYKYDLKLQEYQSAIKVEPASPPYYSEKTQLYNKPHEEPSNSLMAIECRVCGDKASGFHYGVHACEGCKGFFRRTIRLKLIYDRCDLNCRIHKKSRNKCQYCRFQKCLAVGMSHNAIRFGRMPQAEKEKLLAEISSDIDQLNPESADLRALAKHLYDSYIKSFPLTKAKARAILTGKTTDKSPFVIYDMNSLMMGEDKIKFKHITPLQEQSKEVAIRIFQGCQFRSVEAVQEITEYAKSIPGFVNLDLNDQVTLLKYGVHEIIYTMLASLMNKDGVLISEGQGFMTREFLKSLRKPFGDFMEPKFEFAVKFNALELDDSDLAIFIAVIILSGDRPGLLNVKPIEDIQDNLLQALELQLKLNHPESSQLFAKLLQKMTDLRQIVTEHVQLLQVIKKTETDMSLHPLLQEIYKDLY

EC50 [4] | EC50 [5] | fold change (FC) [6] | fold change (FC) [7] | EC50 [8] | fold change (FC) [9] | Compound | also measured
9.1 µM | 2.2 µM | 56 | 64 | 2.5 µM | 7 | Cc1c2c(n(-c3ccc(CCCC(=O)O)cc3)c1C)CCC(F)(F)C2 | 
4.3 µM | 6.6 µM | 31 | 48 | 24.8 µM | 11 | Cc1ccc(C)n1-c1ccc(CCCC(=O)O)cc1 | 
 |  | 69 | 121 |  | 44 | Cc1c2c(n(-c3ccc(CC(=O)O)cc3)c1C)CCC(F)(F)C2 | Activity [10]: Active; Activity [11]: Active
8 µM | 16 µM | 2.8 | 3.2 | 14 µM | 2 | CC(C)=C(C)c1ccc(-c2cnc(CCC(=O)O)o2)cc1 | 
23.6 µM | 13.9 µM | 26 | 30 | 27.2 µM | 11 | Cc1ccc(-n2c(C)c(C)c3c2CCC(F)(F)C3)cc1O | 

The next lines start with the molecule.

Compound | EC50 [4] | EC50 [5] | fold change (FC) [6] | fold change (FC) [7] | EC50 [8] | fold change (FC) [9] | also measured
Cc1ccc(C)n1C(CC1CCCC1)C(=O)O (centres undefined) |  |  |  |  |  |  | Activity [1]: inactive; Activity [2]: inactive; Activity [3]: inactive
Cc1ccc(C)n1-c1ccc(SCC(=O)O)cc1 | > 30 µM | > 30 µM |  |  |  |  | Activity [3]: inactive
CCC(C)[C@@H]1C(=O)/C(=C(/O)[C@@H]2[C@@H]3[C@H](C)C[C@H](C)C[C@@H]3C=C[C@@H]2[C@]2(C)O[C@H]2C)C(=O)N1C (some centres undefined) |  |  |  |  |  |  | Activity [1]: inactive
C=C[C@@]1(C)CC[C@H]2C(=CC[C@@H]3[C@]2(C)CCC[C@@]3(C)C(=O)O)C1 [ISOPIMARIC ACID] | 26 µM | 32 µM | 13 | 7 | 33 µM | 7 | Activity [12]: Active; Activity (HepG2): Toxic; Activity [13]: Active; Activity [14]: Active
Cc1c2c(n(C[C@H]3CC[C@H](C(=O)O)CC3)c1C)CCC(F)(F)C2 | 24 µM | 27.1 µM | 69 | 99 | 50 µM | 18 | 
CC(C)c1ccc2c(c1)CC[C@H]1[C@](C)(C(=O)O)CCC[C@]21C [DEHYDROABIETIC ACID] | 42 µM | 42 µM | 9 | 6 | 42 µM | 6 | Activity [12]: Active; Activity [15]: Active; Activity (HepG2): Toxic; Activity [13]: Active; Activity [14]: Active
C/C=C/c1ccc2c(c1)[C@@H](C)[C@H](c1ccc(O)cc1)O2 |  |  |  |  |  |  | Activity [1]: inactive

Reference: ChEMBL document CHEMBL4145619, “Computer-Assisted Discovery of Retinoid X Receptor Modulating Natural Products and Isofunctional Mimetics” (J Med Chem, 2018)
